Source: ChEMBL document CHEMBL1129929, “Analogues of methotrexate in rheumatoid arthritis. 1. Effects of 10-deazaaminopterin analogues on type II collagen-induced arthritis in mice” (J Med Chem, 1997)
pIC50: −log10 of the molar value.

What was measured:
Mus musculus [1] = assay: Incidence of disease(mouse type II collagen arthritis) was scored as the percentage of animals within each experimental group that exhibited joint or limb inflammation on day 44 at intraperitoneal of dose 12 mg/kg; format: functional
Summary of the method: (§1)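 DBA/1 mice were immunized with bovine type II collagen (modified Courtenay method), with a collagen booster on day 21. Compounds were given ip starting 2 days before the first collagen challenge and every 2 days thereafter. Incidence was the percentage of animals per group with joint or limb inflammation, scored on days 23, 30, 37 and 44.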

Mus musculus [2] = assay: Incidence of disease(mouse type II collagen arthritis) was scored as the percentage of animals within each experimental group that exhibited joint or limb inflammation on day 37 at intraperitoneal of dose 18 mg/kg; format: functional; summary of the method: as §1
Mus musculus [3] = assay: Tested for antiinflammatory activity on mouse type II collagen arthritis as Paw swelling* of all animals in each group on day 30 at intraperitoneal dose of 12 mg/kg; format: functional
Summary of the method: (§2)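 DBA/1 mice immunized with bovine type II collagen (Courtenay method, modified), antigen booster at day 21. Compounds given ip from 2 days before the first collagen challenge, then every 2 days. Hind paw dimensions (mm) measured for both limbs of all animals, expressed as mean ± SD. Eight mice per dose; untreated controls pooled from four experiments (48 animals).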

Mus musculus [4] = assay: Tested for antiinflammatory activity on mouse type II collagen arthritis as Paw swelling* of all animals in each group on day 23 at intraperitoneal dose of 12 mg/kg; format: functional; summary of the method: as §2
Mus musculus [5] = assay: Incidence of disease(mouse type II collagen arthritis) was scored as the percentage of animals within each experimental group that exhibited joint or limb inflammation on day 23 at intraperitoneal dose of 18 mg/kg; format: functional; summary of the method: as §1
Mus musculus [6] = assay: Tested for antiinflammatory activity on mouse type II collagen arthritis as Paw swelling* of all animals in each group on day 23 at intraperitoneal dose of 18 mg/kg; format: functional; summary of the method: as §2
L1210 = assay: Concentration required to inhibit the growth of L1210 cells; format: functional, cell-based; conditions: Mus musculus
Mus musculus [7] = assay: Tested for antiinflammatory activity on mouse type II collagen arthritis as Paw swelling* of all animals in each group on day 37 at intraperitoneal dose of 18 mg/kg; format: functional; summary of the method: as §2
[8] = Concentration required to inhibit the growth of chang liver cells; format: functional; conditions: Homo sapiens
Mus musculus [9] = assay: Tested for antiinflammatory activity on mouse type II collagen arthritis as Paw swelling* of all animals in each group on day 44 at intraperitoneal dose of 12 mg/kg; format: functional; summary of the method: as §2
Mus musculus [10] = assay: Incidence of disease(mouse type II collagen arthritis) was scored as the percentage of animals within each experimental group that exhibited joint or limb inflammation on day 37 at intraperitoneal of dose 12 mg/kg; format: functional; summary of the method: as §1
Mus musculus [11] = assay: Incidence of disease(mouse type II collagen arthritis) was scored as the percentage of animals within each experimental group that exhibited joint or limb inflammation on day 23 at intraperitoneal of dose 12 mg/kg; format: functional; summary of the method: as §1
Mus musculus [12] = assay: Incidence of disease(mouse type II collagen arthritis) was scored as the percentage of animals within each experimental group that exhibited joint or limb inflammation on day 44 at intraperitoneal of dose 18 mg/kg; format: functional; summary of the method: as §1
Mus musculus [13] = assay: Tested for antiinflammatory activity on mouse type II collagen arthritis as Paw swelling* of all animals in each group on day 37 at intraperitoneal dose of 12 mg/kg; format: functional; summary of the method: as §2
Mus musculus [14] = assay: Incidence of disease(mouse type II collagen arthritis) was scored as the percentage of animals within each experimental group that exhibited joint or limb inflammation on day 30 at intraperitoneal of dose 18 mg/kg; format: functional; summary of the method: as §1
Mus musculus [15] = assay: Incidence of disease(mouse type II collagen arthritis) was scored as the percentage of animals within each experimental group that exhibited joint or limb inflammation on day 30 at intraperitoneal of dose 12 mg/kg; format: functional; summary of the method: as §1
Mus musculus [16] = assay: Tested for antiinflammatory activity on mouse type II collagen arthritis as Paw swelling* of all animals in each group on day 44 at intraperitoneal dose of 18 mg/kg; format: functional; summary of the method: as §2
Mus musculus [17] = assay: Tested for antiinflammatory activity on mouse type II collagen arthritis as Paw swelling* of all animals in each group on day 30 at intraperitoneal dose of 18 mg/kg; format: functional; summary of the method: as §2
Mus musculus [18] = assay: Tested for antiinflammatory activity on mouse type II collagen arthritis as Paw swelling* of all animals in each group on day 30 at intraperitoneal dose of 1.25 mg/kg; format: functional; summary of the method: as §2
Mus musculus [19] = assay: Tested for antiinflammatory activity on mouse type II collagen arthritis as Paw swelling* of all animals in each group on day 30 at intraperitoneal dose of 2.25 mg/kg; format: functional; summary of the method: as §2
Mus musculus [20] = assay: Incidence of disease(mouse type II collagen arthritis) was scored as the percentage of animals within each experimental group that exhibited joint or limb inflammation on day 30 at intraperitoneal of dose 5 mg/kg; format: functional; summary of the method: as §1
Mus musculus [21] = assay: Tested for antiinflammatory activity on mouse type II collagen arthritis as Paw swelling* of all animals in each group on day 37 at intraperitoneal dose of 5 mg/kg; format: functional; summary of the method: as §2
Mus musculus [22] = assay: Incidence of disease(mouse type II collagen arthritis) was scored as the percentage of animals within each experimental group that exhibited joint or limb inflammation on day 30 at intraperitoneal of dose 2.5 mg/kg; format: functional; summary of the method: as §1
Mus musculus [23] = assay: Tested for antiinflammatory activity on mouse type II collagen arthritis as Paw swelling* of all animals in each group on day 37 at intraperitoneal dose of 2.25 mg/kg; format: functional; summary of the method: as §2
Mus musculus [24] = assay: Incidence of disease(mouse type II collagen arthritis) was scored as the percentage of animals within each experimental group that exhibited joint or limb inflammation on day 44 at intraperitoneal of dose 1.25 mg/kg; format: functional; summary of the method: as §1
Mus musculus [25] = assay: Tested for antiinflammatory activity on mouse type II collagen arthritis as Paw swelling* of all animals in each group on day 23 at intraperitoneal dose of 2.25 mg/kg; format: functional; summary of the method: as §2
Mus musculus [26] = assay: Incidence of disease(mouse type II collagen arthritis) was scored as the percentage of animals within each experimental group that exhibited joint or limb inflammation on day 23 at intraperitoneal dose of 1.25 mg/kg; format: functional; summary of the method: as §1
Mus musculus [27] = assay: Tested for antiinflammatory activity on mouse type II collagen arthritis as Paw swelling* of all animals in each group on day 30 at intraperitoneal dose of 5 mg/kg; format: functional; summary of the method: as §2
Mus musculus [28] = assay: Tested for antiinflammatory activity on mouse type II collagen arthritis as Paw swelling* of all animals in each group onn day 44 at intraperitoneal dose of 2.25 mg/kg; format: functional; summary of the method: as §2
Mus musculus [29] = assay: Incidence of disease(mouse type II collagen arthritis) was scored as the percentage of animals within each experimental group that exhibited joint or limb inflammation on day 44 at intraperitoneal of dose 5 mg/kg; format: functional; summary of the method: as §1
Mus musculus [30] = assay: Incidence of disease(mouse type II collagen arthritis) was scored as the percentage of animals within each experimental group that exhibited joint or limb inflammation on day 30 at intraperitoneal of dose 1.25 mg/kg; format: functional; summary of the method: as §1
Mus musculus [31] = assay: Tested for antiinflammatory activity on mouse type II collagen arthritis as Paw swelling* of all animals in each group on day 23 at intraperitoneal dose of 1.25 mg/kg; format: functional; summary of the method: as §2
Mus musculus [32] = assay: Incidence of disease(mouse type II collagen arthritis) was scored as the percentage of animals within each experimental group that exhibited joint or limb inflammation on day 44 at intraperitoneal of dose 2.5 mg/kg; format: functional; summary of the method: as §1
Mus musculus [33] = assay: Incidence of disease(mouse type II collagen arthritis) was scored as the percentage of animals within each experimental group that exhibited joint or limb inflammation on day 23 at intraperitoneal dose of 2.5 mg/kg; format: functional; summary of the method: as §1
Mus musculus [34] = assay: Incidence of disease(mouse type II collagen arthritis) was scored as the percentage of animals within each experimental group that exhibited joint or limb inflammation on day 37 at intraperitoneal of dose 2.5 mg/kg; format: functional; summary of the method: as §1
Mus musculus [35] = assay: Incidence of disease(mouse type II collagen arthritis) was scored as the percentage of animals within each experimental group that exhibited joint or limb inflammation on day 37 at intraperitoneal of dose 5 mg/kg; format: functional; summary of the method: as §1
Mus musculus [36] = assay: Incidence of disease(mouse type II collagen arthritis) was scored as the percentage of animals within each experimental group that exhibited joint or limb inflammation on day 37 at intraperitoneal of dose 1.25 mg/kg; format: functional; summary of the method: as §1
Mus musculus [37] = assay: Tested for antiinflammatory activity on mouse type II collagen arthritis as Paw swelling* of all animals in each group on day 44 at intraperitoneal dose of 5 mg/kg; format: functional; summary of the method: as §2
Mus musculus [38] = assay: Tested for antiinflammatory activity on mouse type II collagen arthritis as Paw swelling* of all animals in each group on day 23 at intraperitoneal dose of 5 mg/kg; format: functional; summary of the method: as §2
Mus musculus [39] = assay: Incidence of disease(mouse type II collagen arthritis) was scored as the percentage of animals within each experimental group that exhibited joint or limb inflammation on day 23 at intraperitoneal dose of 5 mg/kg; format: functional; summary of the method: as §1

Nc1nc(N)c2nc(CCc3ccc(C(=O)NC(CCC(=O)O)C(=O)O)s3)cnc2n1 (stereo not given)
Animals (Mus musculus [1]): 50% | Animals (Mus musculus [2]): 38% | Paw swelling (Mus musculus [3]): 2.15 mm | Paw swelling (Mus musculus [4]): 2.15 mm | Animals (Mus musculus [5]): 0% | Paw swelling (Mus musculus [6]): 2.14 mm | pIC50 (L1210): 8.09 | Paw swelling (Mus musculus [7]): 2.26 mm | pIC50 [8]: 8.51 | Paw swelling (Mus musculus [9]): 2.58 mm | Animals (Mus musculus [10]): 50% | Animals (Mus musculus [11]): 0% | Animals (Mus musculus [12]): 25% | Paw swelling (Mus musculus [13]): 2.28 mm | Animals (Mus musculus [14]): 0% | Animals (Mus musculus [15]): 0% | Paw swelling (Mus musculus [16]): 2.38 mm | Paw swelling (Mus musculus [17]): 2.16 mm

CCC(Cc1cnc2nc(N)nc(N)c2n1)c1ccc(C(=O)NC(CCC(=O)O)C(=O)O)cn1 (stereo not given)
Paw swelling (Mus musculus [18]): 2.24 mm | Paw swelling (Mus musculus [19]): 2.18 mm | Animals (Mus musculus [20]): 63% | Animals (Mus musculus [1]): 100% | Paw swelling (Mus musculus [21]): 2.56 mm | Paw swelling (Mus musculus [3]): 2.2 mm | Paw swelling (Mus musculus [4]): 2.21 mm | Animals (Mus musculus [22]): 25% | Paw swelling (Mus musculus [23]): 2.75 mm | pIC50 (L1210): 6.57 | Animals (Mus musculus [24]): 100% | Paw swelling (Mus musculus [25]): 2.15 mm | Animals (Mus musculus [26]): 12% | pIC50 [8]: 7.46 | Paw swelling (Mus musculus [27]): 2.32 mm | Paw swelling (Mus musculus [9]): 2.86 mm | Paw swelling (Mus musculus [28]): 2.75 mm | Animals (Mus musculus [29]): 88% | Animals (Mus musculus [10]): 88% | Animals (Mus musculus [30]): 38% | Animals (Mus musculus [11]): 12% | Paw swelling (Mus musculus [31]): 2.17 mm | Animals (Mus musculus [32]): 75% | Animals (Mus musculus [33]): 0% | Animals (Mus musculus [34]): 75% | Paw swelling (Mus musculus [13]): 2.59 mm | Animals (Mus musculus [35]): 75% | Animals (Mus musculus [36]): 75% | Animals (Mus musculus [15]): 25% | Paw swelling (Mus musculus [37]): 3.09 mm | Paw swelling (Mus musculus [38]): 2.15 mm | Animals (Mus musculus [39]): 12%
